Data reported in ChEMBL document CHEMBL4138118, “Novel thioglycosyl analogs of glycosyltransferase substrates as antiviral compounds against classical swine fever virus and hepatitis C virus” (Eur J Med Chem, 2017).
Activity calls are given as the source filed them. The rule behind the calls is not given here.

Legend:
[1] = Cytotoxicity against human Huh7.5 cells assessed as reduction in cell viability after 72 hrs by MTT method; format: cell-based
[2] = Cytotoxicity against SK6 cells assessed as reduction in cell viability after 2 days by MTS method; format: cell-based, Sus scrofa; details: pig; for Activity: 48 h; for CC50 at 48 h: SK6 cells
Procedure, shortened: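 SK6 viability by MTS (CellTiter 96 AQueous) assay; CC50 is the concentration reducing viability by 50%, taken from the dose-response curve.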

[3] = Selectivity index, ratio of CC50 for Huh7.5 cells to IC50 for HCV Jc1/JFH; format: toxicity; details: human, read-out: Ratio CC50/IC50
Procedure, shortened: (§1)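 Selectivity index is CC50/IC50, taken from the cell viability assay (SK6 by MTS, Huh-7.5 by MTT) and the matching pseudo-plaque reduction assay.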

[4] = tested on: Classical swine fever virus; experiment: Antiviral activity against CSFV infected in SK6 cells assessed as reduction of pseudo-plaque formation after 2 days by immunoperoxidase monolayer assay; format: functional, organism-based; details: 48 h
[5] = Selectivity index, ratio of CC50 for SK6 cells to IC50 for CSFV; format: toxicity; details: pig, read-out: Ratio CC50/IC50; procedure, shortened: as §1
Hepatitis C virus [6] = experiment: Antiviral activity against HCV Jc1/JFH infected in human Huh7.5 cells assessed as reduction of pseudo-plaque formation after 72 hrs by immunoperoxidase monolayer assay; format: functional, organism-based, Hepacivirus hominis; details: for IC50: Huh7.5, 72 h; for Activity: Hepacivirus hominis
Procedure, shortened: (§2)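 Huh-7.5 cells seeded at 1.5 × 10^4 per well, infected next day with Jc1/JFH HCVcc (genotype 2a) at MOI 0.1 for 3 h. Virus removed, medium with compound added; 72 h later cells fixed in cold methanol, permeabilized (0.5% Triton X-100), stained with anti-core antibody (1:300), HRP secondary. Pseudo-plaques counted by microscopy against untreated infected control; IC50 at 50% plaque reduction; three independent experiments.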

Hepatitis C virus [7] = experiment: Antiviral activity against HCV genotype 2a JFH1 infected in human Huh7-J20 cells assessed as inhibition of viral RNA replication at 1.56 to 75 uM after 72 hrs by SEAP reporter assay; format: functional, organism-based; details: Hepacivirus hominis, JFH-1
Procedure, shortened: (§3)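 Huh7-J20 SEAP reporter cells, infected with JFH-1 HCVcc, read-out SEAP chemiluminescence in supernatant after 72 h. Model 1: 1 h compound pretreatment, 3 h infection with compound, then compound-free medium. Model 2: same, with compound kept for the full 72 h. Model 3: 3 h infection, compound added afterwards only. DMSO control; three experiments.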

Hepatitis C virus [8] = experiment: Antiviral activity against HCV infected in human Huh7-J17 cells assessed as inhibition of viral RNA replication at 75 uM after 72 hrs by bright-glo luciferase reporter assay relative to control; format: functional, Hepacivirus hominis
Procedure, shortened: (§4)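 Huh7-J17 replicon cells seeded in 96-well plates together with compound, DMSO or sofosbuvir and incubated 72 h. Cells lysed and luciferase read with Bright-Glo. Values expressed as % of DMSO-treated cells; IC50 from dose-response fit; three experiments.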

[9] = Effect on actin levels in human Huh7.5 cells at 3.12 to 75 uM under reducing condition after 48 hrs by Western blot method; format: ADME, cell-based
Procedure, shortened: (§5)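 Huh-7.5 cells infected with HCV (MOI 0.1), washed after 1–6 h, then treated with inhibitor. Lysed in RIPA buffer with protease inhibitors after 48 h (methods; legend gives 72 h p.i.). 20 µg protein run on reducing SDS-PAGE; Western blot probed with anti-E1 mAb (1:2000) and anti-actin (1:1000).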

Hepatitis C virus [10] = experiment: (§6) Antiviral activity against HCV genotype 2a JFH1 infected in human Huh7-J20 cells assessed as inhibition of viral entry at 1.56 to 75 uM pretreated for 1 hr with cells followed by viral infection for 3 hrs and subsequent compound washout measured after 72 hrs by SEAP reporter assay; format: functional, organism-based; details: Hepacivirus hominis, JFH-1; procedure, shortened: as §3
Hepatitis C virus [11] = experiment: Antiviral activity against HCV genotype 2a JFH1 infected in human Huh7-J20 cells assessed as inhibition of viral assembly at 1.56 to 75 uM after 72 hrs by SEAP reporter assay; format: functional, organism-based; details: Hepacivirus hominis, JFH-1; procedure, shortened: as §3
[12] = Effect on actin levels in SK6 cells at 3.75 to 30 uM under non-reducing condition after 48 hrs by Western blot method; format: ADME, cell-based, Sus scrofa; details: pig
[13] = Cytotoxicity against human Huh7-J17 cells assessed as decrease in cell viability after 72 hrs by MTT assay; format: cell-based
Procedure, shortened: (§7)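 Uninfected Huh7-J17, Huh7-J20 or Huh-7.5 cells incubated with compound, then viability read by MTT. Time stated as 72 h for Huh7-J20 and Huh7-J17, and 48 h for Huh-7.5. Results expressed relative to DMSO-treated cells (100%); CC50 from the dose-response curve.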

Hepatitis C virus [14] = experiment: as §6, with “of complete” for “of”, “life cycle” for “entry”, “subsequent addition of fresh medium with” for “subsequent”, “compound” for “compound washout”; format: functional, organism-based; details: Hepacivirus hominis, JFH-1; procedure, shortened: as §3
[15] = Cytotoxicity against human Huh7-J20 cells assessed as decrease in cell viability at 1.56 to 75 uM after 72 hrs by MTT assay; format: cell-based; procedure, shortened: as §7
Hepatitis C virus [16] = experiment: Antiviral activity against HCV infected in human Huh7-J17 cells assessed as inhibition of viral RNA replication after 72 hrs by bright-glo luciferase reporter assay; format: functional, organism-based, Hepacivirus hominis; procedure, shortened: as §4
[17] = tested on: Classical swine fever virus; experiment: Inhibition of CSFV glycosyltransferase in SK6 cells assessed as downregulation of viral E2 levels under non-reducing condition after 48 hrs by Western blot method; format: cell-based
Hepatitis C virus [18] = experiment: Antiviral activity against HCV Jc1/JFH infected in human Huh7.5 cells assessed as downregulation of NS5B gene expression after 48 hrs by RT-PCR method; format: functional, organism-based; details: Hepacivirus hominis
Procedure, shortened: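 Huh-7.5 cells infected with HCV (MOI 0.1) for 4 h, washed, then cultured with compound for 48 h. Total RNA isolated; 1 µg reverse-transcribed with an NS5B-specific reverse primer, then PCR for NS5B. Band densitometry expressed as % of untreated infected control.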

Hepatitis C virus [19] = experiment: Antiviral activity against HCV Jc1/JFH infected in human Huh7.5 cells assessed as reduction of pseudo-plaque formation at 80 uM after 72 hrs by immunoperoxidase monolayer assay relative to control; format: functional, Hepacivirus hominis; parameters: scale not given: the % may be the effect or the level left; procedure, shortened: as §2
[20] = Effect on actin levels in human Huh7.5 cells at 6.25 to 100 uM under reducing condition after 48 hrs by Western blot method; format: ADME, cell-based; procedure, shortened: as §5
[21] = tested on: Classical swine fever virus; experiment: Antiviral activity against CSFV infected in SK6 cells assessed as reduction of pseudo-plaque formation at 9 uM after 2 days by immunoperoxidase monolayer assay relative to control; format: functional; parameters: scale not given: the % may be the effect or the level left
[22] = Effect on actin levels in SK6 cells at 2.5 to 10 uM under non-reducing condition after 48 hrs by Western blot method; format: ADME, cell-based, Sus scrofa; details: pig

Compound | CC50 at 72 h [1] | Activity [2] | CC50 at 48 h [2] | selectivity ratio [3] | IC50 [4] | selectivity ratio [5] | IC50 (Hepatitis C virus [6]) | inhibition (Hepatitis C virus [7]) | inhibition at 75 µM (Hepatitis C virus [8]) | inhibition (Hepatitis C virus [10]) | inhibition (Hepatitis C virus [11]) | CC50 at 72 h [13] | inhibition (Hepatitis C virus [14]) | Activity [15] | IC50 (Hepatitis C virus [16]) | inhibition [17] | Activity (Hepatitis C virus [6]) | Activity (Hepatitis C virus [18]) | other results
CC(=O)OC[C@H]1O[C@@H](Sc2ccc(NC(=O)[C@H]3O[C@@H](n4ccc(=O)[nH]c4=O)[C@@H]4OC(C)(C)O[C@@H]43)cn2)[C@H](OC(C)=O)[C@@H](OC(C)=O)[C@H]1OC(C)=O | 312 µM | Dose-dependent effect | > 353 µM | 1.2 | > 299 µM | > 1.2 | 271 µM |  |  |  |  |  |  |  |  |  |  |  | 
CC(=O)OC[C@H]1O[C@@H](Sc2ccc(NC(=O)[C@H]3O[C@@H](n4ccc(=O)[nH]c4=O)[C@H](O[Si](C)(C)C(C)(C)C)[C@@H]3O[Si](C)(C)C(C)(C)C)cn2)[C@H](OC(C)=O)[C@@H](OC(C)=O)[C@H]1OC(C)=O | 173 µM | Dose-dependent effect | 151 µM | 24.7 | 6 µM | 25.2 | 7 µM | Active | 90% | inactive | Active | 245 µM | Active | Non-Toxic | 3.74 µM | Dose-dependent effect | Dose-dependent effect | Dose-dependent effect | Activity [9]: Non-Toxic; Activity [12]: Non-Toxic
O=C(Nc1ccc(S[C@@H]2O[C@H](CO)[C@@H](O)[C@H](O)[C@H]2O)nc1)[C@H]1O[C@@H](n2ccc(=O)[nH]c2=O)[C@H](O)[C@@H]1O | 420 µM | Dose-dependent effect | 380 µM | 1.05 | 370 µM | 1 | 402 µM |  |  |  |  |  |  |  |  |  |  |  | 
CC(=O)OC[C@H]1O[C@@H](Sc2ccc(NC(=O)[C@H]3O[C@@H](n4ccc(=O)[nH]c4=O)[C@H](O[Si](C)(C)C(C)(C)C)[C@@H]3O[Si](C)(C)C(C)(C)C)cn2)[C@H](OC(C)=O)[C@@H](OC(C)=O)[C@@H]1OC(C)=O | 135 µM | Dose-dependent effect | 86 µM | 19.3 | 3 µM | 28.7 | 7 µM | Active | 90% | inactive | Active | 185 µM | Active | Non-Toxic | 4 µM | Dose-dependent effect | Dose-dependent effect | Dose-dependent effect | Activity (Hepatitis C virus [19]): >90%; Activity [20]: Non-Toxic; Activity [21]: >90%; Activity [22]: Non-Toxic
CC(=O)OC[C@H]1O[C@@H](Sc2ccc(NC(=O)[C@H]3O[C@@H](n4ccc(=O)[nH]c4=O)[C@@H]4OC(C)(C)O[C@@H]43)cn2)[C@H](OC(C)=O)[C@@H](OC(C)=O)[C@@H]1OC(C)=O | 271 µM | Dose-dependent effect | > 380 µM | 1.1 | > 325 µM | > 1.2 | 244 µM |  |  |  |  |  |  |  |  |  |  |  | 
